One series deals with Integrin alpha-V/beta-3 (Homo sapiens, UniProt P05106+P06756). Nature of the series: Inhibition of integrin alpha-V-beta-3 receptor by ELISA. It counts as protein-complex assay. The procedure, abridged:
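Vitronectin-coated wells (1 µg/mL) were blocked with 3% BSA/PBS-Tween. Soluble αvβ3 (1 µg/mL) was incubated with serially diluted inhibitor for 1 h at RT in Tris/NaCl/MnCl2/BSA buffer. Binding was read with anti-αvβ3 plus anti-mouse-HRP, then TMB, absorbance 450 nm. IC50 was taken at the turning point of the inhibition curve.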
(In general: ELISA stands for enzyme-linked immunosorbent assay.)

Series [1] deals with Integrin alpha-IIb/beta-3 (Homo sapiens, UniProt P05106+P08514). Kind of series: Inhibition of integrin alpha-2b-beta-3 receptor by ELISA. It counts as protein-complex assay. The procedure, abridged:
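Solid-phase ELISA. Wells coated with fibrinogen (10 µg/mL) and blocked with 3% BSA in PBS/0.1% Tween 20 for 1 h at RT. Soluble αIIbβ3 (5 µg/mL) was incubated with serially diluted inhibitor in Tris pH 7.6, 150 mM NaCl, 1 mM MnCl2/MgCl2/CaCl2, 1 mg/mL BSA for 1 h at RT. Detection used anti-CD41b then anti-mouse-HRP, TMB, A450. IC50 was taken as the curve turning point.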

The next series deals with Integrin alpha-V/beta-5 (Homo sapiens, UniProt P06756+P18084). Nature of the series: Inhibition of integrin alpha-V-beta-5 receptor by ELISA. It counts as protein-complex assay. In a few lines:
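ELISA on vitronectin coating (5 µg/mL). Soluble αvβ5 (1.5 µg/mL) was incubated with serially diluted inhibitor for 1 h at RT in Tris pH 7.6, NaCl, 1 mM each MnCl2/MgCl2/CaCl2, BSA, 0.05% Tween 20. Detection used anti-αvβ5 and anti-mouse-HRP, TMB, A450. IC50 was the inflection point.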

For series [2], the target named is T1, Integrin alpha-5/beta-1 (Homo sapiens, UniProt P05556+P08648). Kind of series: Inhibition of integrin alpha-5-beta-1 receptor by ELISA. It counts as protein-complex assay. In a few lines: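 Wells coated overnight at 4°C with fibronectin (0.25 µg/mL) at pH 9.6, then blocked with 3% BSA. Bound integrin was detected with anti-human-Fc-HRP, TMB, A450. IC50 was taken from the curve turning point.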

Series [3] can be described thus: Inhibition of integrin alpha-3b-beta-1 receptor by ELISA. Details: species or system Homo sapiens. The procedure, abridged:
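Solid-phase ELISA. Wells coated with laminin (5 µg/mL) and blocked with 3% BSA/PBS-Tween. Soluble α3β1 (2 µg/mL) was incubated with serially diluted inhibitor in Tris pH 7.6, NaCl, 1 mM MnCl2, BSA, 0.05% Tween 20 for 1 h at RT. Detection used polyclonal anti-α3β1 then anti-rabbit-HRP, TMB/H2SO4, absorbance 450 nm. IC50 was taken as the inflection point.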

The species named for series [4] is Homo sapiens. Kind of series: Selectivity for integrin alpha5beta1 over alpha-3-beta-1 receptor.
The species named for series [5] is Homo sapiens. Nature of the series: Selectivity for integrin alpha-5-beta-1 over alpha2bbeta3 receptor.
For series [6], the species on record is Homo sapiens. Nature of the series: Selectivity for integrin alpha-5-beta-1 over alphaVbeta5 receptor.
The species named for series [7] is Homo sapiens. Kind of series: Selectivity for integrin alpha5beta1 over alphaVbeta3 receptor.
The nature of series [8]: Stability in human microsome at 1 uM after 1 hr. It counts as ADME. As to conditions: microsomes, read-out: Stability. The procedure, abridged: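 Compound at 1 µM was incubated with human microsomes for 1 h, and the percentage remaining was recorded.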
Series [9] concerns the target T1, Integrin alpha-5/beta-1. Kind of series: Inhibition of integrin alpha-5-beta-1 receptor expressed in HEK293 cells. It counts as cell-based. In a few lines:
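HEK293 cells with endogenous α5β1 were tested for adhesion to fibronectin. IC50 was determined.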

Structures are written as SMILES. Where only a bound is given, the exact number is not on record here.

Integrin alpha-V/beta-5, sequence (P06756 31-889 limits assumed): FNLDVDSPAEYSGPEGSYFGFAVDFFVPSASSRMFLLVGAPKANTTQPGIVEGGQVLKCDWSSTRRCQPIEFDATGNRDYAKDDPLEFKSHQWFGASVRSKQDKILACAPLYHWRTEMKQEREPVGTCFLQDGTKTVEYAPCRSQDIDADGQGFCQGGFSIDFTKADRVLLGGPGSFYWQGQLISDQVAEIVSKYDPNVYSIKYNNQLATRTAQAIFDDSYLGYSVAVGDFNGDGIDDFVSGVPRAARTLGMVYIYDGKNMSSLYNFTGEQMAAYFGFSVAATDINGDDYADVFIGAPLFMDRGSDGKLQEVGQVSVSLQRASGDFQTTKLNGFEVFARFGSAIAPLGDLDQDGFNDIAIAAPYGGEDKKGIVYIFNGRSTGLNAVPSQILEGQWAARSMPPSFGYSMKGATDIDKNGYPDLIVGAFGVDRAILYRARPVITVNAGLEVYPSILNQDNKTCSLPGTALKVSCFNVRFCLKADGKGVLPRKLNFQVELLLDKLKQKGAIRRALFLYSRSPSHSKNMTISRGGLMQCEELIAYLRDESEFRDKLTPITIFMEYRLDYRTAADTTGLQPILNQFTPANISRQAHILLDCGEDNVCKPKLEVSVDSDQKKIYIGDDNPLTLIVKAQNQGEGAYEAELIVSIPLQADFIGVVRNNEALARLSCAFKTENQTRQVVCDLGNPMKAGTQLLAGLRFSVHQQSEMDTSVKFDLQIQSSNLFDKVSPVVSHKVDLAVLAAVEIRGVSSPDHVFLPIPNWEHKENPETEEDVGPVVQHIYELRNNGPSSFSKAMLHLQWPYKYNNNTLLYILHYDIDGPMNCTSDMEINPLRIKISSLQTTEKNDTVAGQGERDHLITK
Integrin alpha-V/beta-5, sequence (P06756 891-1048 limits assumed): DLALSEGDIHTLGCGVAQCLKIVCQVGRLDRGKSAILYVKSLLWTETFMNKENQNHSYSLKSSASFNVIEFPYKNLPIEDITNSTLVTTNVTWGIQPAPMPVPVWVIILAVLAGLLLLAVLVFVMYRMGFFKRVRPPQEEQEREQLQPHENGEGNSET
Integrin alpha-V/beta-5, sequence (P18084 24-799 limits assumed): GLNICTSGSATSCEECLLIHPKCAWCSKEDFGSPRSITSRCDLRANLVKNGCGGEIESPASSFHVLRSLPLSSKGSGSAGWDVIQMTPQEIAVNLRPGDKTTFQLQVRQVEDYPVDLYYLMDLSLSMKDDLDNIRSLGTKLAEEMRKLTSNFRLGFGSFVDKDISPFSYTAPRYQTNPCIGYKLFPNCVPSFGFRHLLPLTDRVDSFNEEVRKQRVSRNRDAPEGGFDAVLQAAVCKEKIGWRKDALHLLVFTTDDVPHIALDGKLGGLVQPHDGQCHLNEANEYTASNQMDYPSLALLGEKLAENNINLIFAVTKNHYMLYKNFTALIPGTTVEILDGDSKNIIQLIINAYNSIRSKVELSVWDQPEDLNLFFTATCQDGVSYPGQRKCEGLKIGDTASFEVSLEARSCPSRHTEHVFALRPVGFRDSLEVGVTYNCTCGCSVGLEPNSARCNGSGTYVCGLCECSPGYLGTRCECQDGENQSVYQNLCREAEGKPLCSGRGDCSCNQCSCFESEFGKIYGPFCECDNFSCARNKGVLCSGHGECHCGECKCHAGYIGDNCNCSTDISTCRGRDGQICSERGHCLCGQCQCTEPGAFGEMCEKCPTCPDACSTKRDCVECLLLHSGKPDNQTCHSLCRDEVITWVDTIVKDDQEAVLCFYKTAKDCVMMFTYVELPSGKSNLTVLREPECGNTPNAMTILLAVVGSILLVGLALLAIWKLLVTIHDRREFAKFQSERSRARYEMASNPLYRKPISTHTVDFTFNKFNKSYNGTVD
Integrin alpha-V/beta-3, sequence (P05106 27-788 limits assumed): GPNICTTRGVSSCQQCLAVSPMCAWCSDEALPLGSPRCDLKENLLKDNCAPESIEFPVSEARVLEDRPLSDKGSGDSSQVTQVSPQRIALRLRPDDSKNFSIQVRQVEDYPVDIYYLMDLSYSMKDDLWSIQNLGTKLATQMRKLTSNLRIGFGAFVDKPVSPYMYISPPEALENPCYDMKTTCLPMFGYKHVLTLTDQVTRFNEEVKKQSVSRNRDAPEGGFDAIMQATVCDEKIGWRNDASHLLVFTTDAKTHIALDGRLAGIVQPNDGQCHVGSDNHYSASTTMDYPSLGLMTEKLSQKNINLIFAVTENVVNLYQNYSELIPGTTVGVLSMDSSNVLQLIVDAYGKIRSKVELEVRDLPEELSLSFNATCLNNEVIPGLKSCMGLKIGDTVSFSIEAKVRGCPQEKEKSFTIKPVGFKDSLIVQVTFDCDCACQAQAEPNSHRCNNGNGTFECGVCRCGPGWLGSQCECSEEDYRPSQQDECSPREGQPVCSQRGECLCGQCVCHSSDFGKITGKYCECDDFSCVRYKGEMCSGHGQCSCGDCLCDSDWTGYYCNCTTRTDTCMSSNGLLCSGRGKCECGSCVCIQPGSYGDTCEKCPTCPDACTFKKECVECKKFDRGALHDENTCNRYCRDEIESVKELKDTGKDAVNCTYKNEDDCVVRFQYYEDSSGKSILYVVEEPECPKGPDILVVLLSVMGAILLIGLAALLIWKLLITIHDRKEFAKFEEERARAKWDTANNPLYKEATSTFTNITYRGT
Integrin alpha-V/beta-3, sequence (P06756 31-889 limits assumed): as the sequence (P06756 31-889 limits assumed) above
Integrin alpha-V/beta-3, sequence (P06756 891-1048 limits assumed): as the sequence (P06756 891-1048 limits assumed) above
Integrin alpha-IIb/beta-3, sequence (P05106 27-788 limits assumed): as the sequence (P05106 27-788 limits assumed) above
Integrin alpha-IIb/beta-3, sequence (P08514 32-887 limits assumed): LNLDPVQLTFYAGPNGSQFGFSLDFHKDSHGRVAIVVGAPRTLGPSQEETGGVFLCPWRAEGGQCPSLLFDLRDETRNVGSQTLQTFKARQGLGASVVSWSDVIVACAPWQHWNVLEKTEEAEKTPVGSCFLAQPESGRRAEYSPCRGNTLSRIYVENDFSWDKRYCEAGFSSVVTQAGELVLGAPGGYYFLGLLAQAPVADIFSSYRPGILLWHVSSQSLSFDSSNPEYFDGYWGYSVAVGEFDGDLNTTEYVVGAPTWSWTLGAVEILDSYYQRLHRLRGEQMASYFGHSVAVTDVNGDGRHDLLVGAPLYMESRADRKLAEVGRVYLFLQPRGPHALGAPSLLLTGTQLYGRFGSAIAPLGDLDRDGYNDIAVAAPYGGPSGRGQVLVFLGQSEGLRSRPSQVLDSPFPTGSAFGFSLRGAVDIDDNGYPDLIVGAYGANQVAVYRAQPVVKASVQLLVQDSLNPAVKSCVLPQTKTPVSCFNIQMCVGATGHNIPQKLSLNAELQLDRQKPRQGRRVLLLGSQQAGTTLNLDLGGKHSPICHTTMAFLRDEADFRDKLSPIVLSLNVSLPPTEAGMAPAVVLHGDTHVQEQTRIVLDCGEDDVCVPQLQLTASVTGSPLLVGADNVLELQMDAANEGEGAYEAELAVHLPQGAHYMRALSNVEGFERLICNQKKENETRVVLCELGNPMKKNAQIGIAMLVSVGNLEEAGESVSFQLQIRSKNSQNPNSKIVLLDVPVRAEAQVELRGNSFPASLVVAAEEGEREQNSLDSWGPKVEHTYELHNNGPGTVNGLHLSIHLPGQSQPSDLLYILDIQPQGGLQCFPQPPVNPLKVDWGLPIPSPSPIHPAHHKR
Integrin alpha-IIb/beta-3, sequence (P08514 891-1039 limits assumed): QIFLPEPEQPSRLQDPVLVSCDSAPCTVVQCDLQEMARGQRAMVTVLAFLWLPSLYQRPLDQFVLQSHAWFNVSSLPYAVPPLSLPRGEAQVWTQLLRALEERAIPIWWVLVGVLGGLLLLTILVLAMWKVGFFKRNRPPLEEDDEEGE

Broadly, the IC50 is the point on the concentration scale where inhibition reaches its midpoint. For `COc1ccnc(NC[C@@H]2C[C@@H](OCC(=O)NC[C@H](NS(=O)(=O)c3c(C)cc(C)cc3C)C(=O)O)CN2C(=O)CC(C)(C)C)c1`, the IC50 at Integrin alpha-V/beta-3 was 4 nM; in series [1], 11000 nM; against Integrin alpha-V/beta-5 it was 29 nM; against Integrin alpha-5/beta-1 [2] it was 0.9 nM.
In the case of `COc1ccnc(NC[C@@H]2C[C@@H](OCC(=O)NC[C@H](NC(=O)C3(C)CCCCC3)C(=O)O)CN2C(=O)CC(C)(C)C)c1`, the IC50 on Integrin alpha-V/beta-3 was 980 nM; in series [1], above 50000 nM; in series [3] it was 50000 nM; on Integrin alpha-V/beta-5, 4300 nM; at Integrin alpha-5/beta-1 [2], 0.55 nM.
For the molecule `O=C(CO[C@@H]1C[C@@H](CNc2ccccn2)N(C(=O)OCc2ccccc2)C1)NC[C@H](NC(=O)c1ccccc1)C(=O)O`, the IC50 against Integrin alpha-V/beta-3 turned out to be 140 nM; at Integrin alpha-5/beta-1 [2], 155 nM.
With `Cc1cc(C)c(S(=O)(=O)N[C@@H](CNC(=O)CO[C@@H]2C[C@@H](CNc3cc(Cl)ccn3)N(C(=O)OCc3ccccc3)C2)C(=O)O)c(C)c1`, 445 nM corresponded to half-maximal inhibition on Integrin alpha-5/beta-1 [2] (IC50).
`CC1(C(=O)N[C@@H](CNC(=O)CO[C@@H]2C[C@@H](CNc3ccccn3)N(C(=O)OCc3ccccc3)C2)C(=O)O)CCCCC1`: the IC50 against Integrin alpha-V/beta-3 was 880 nM; in series [1], above 50000 nM; at Integrin alpha-V/beta-5, 550 nM; on Integrin alpha-5/beta-1 [2] it was 1.7 nM.
With `Cc1cc(C)c(C(=O)N[C@@H](CNC(=O)CO[C@@H]2C[C@@H](CNc3ccccn3)N(C(=O)OCc3ccccc3)C2)C(=O)O)c(C)c1`, the Selectivity ratio in the series filed under Homo sapiens [4], in the series filed under Homo sapiens [5], in the series filed under Homo sapiens [6] and in the series listed under Homo sapiens [7] was 10000 each time. Further, the IC50 at Integrin alpha-V/beta-3 is 30000 nM; in series [1], above 50000 nM; in series [3] it was 36000 nM; on Integrin alpha-V/beta-5, 30000 nM; against Integrin alpha-5/beta-1 [2], 3.5 nM.
With `Cc1cc(C)c(S(=O)(=O)N[C@@H](CNC(=O)CO[C@@H]2C[C@@H](CNc3cccc(C)n3)N(C(=O)OCc3ccccc3)C2)C(=O)O)c(C)c1`, the IC50 on Integrin alpha-V/beta-3 worked out at 21 nM; on Integrin alpha-5/beta-1 [2] it was 231 nM.
For `Cc1cc(C)c(S(=O)(=O)N[C@@H](CNC(=O)CO[C@@H]2C[C@@H](CNc3ccccn3)N(C(=O)OCc3ccccc3)C2)C(=O)O)c(C)c1`, the remaining at 1 h, 1 µM in series [8] amounted to 43%. The IC50 was 16 nM on Integrin alpha-V/beta-3, above 200000 nM in [3] and 330 nM against Integrin alpha-V/beta-5.
Take `COC(=O)N1C[C@H](OCC(=O)NC[C@H](NS(=O)(=O)c2c(C)cc(C)cc2C)C(=O)O)C[C@H]1CNc1ccccn1`: the IC50 stood at 9 nM against Integrin alpha-V/beta-3 and 15 nM on Integrin alpha-5/beta-1 [2].
With `Cc1cc(C)c(S(=O)(=O)N[C@@H](CNC(=O)CO[C@H]2CN[C@H](CNc3ccccn3)C2)C(=O)O)c(C)c1`, half-maximal inhibition against Integrin alpha-5/beta-1 [2] (IC50) required 286 nM.
Regarding `COc1ccnc(NC[C@@H]2C[C@@H](OCC(=O)NC[C@H](NS(=O)(=O)c3c(C)cc(C)cc3C)C(=O)O)CN2C(=O)OCc2ccccc2)c1`, the IC50 on Integrin alpha-V/beta-3 was 2.4 nM; in series [1], 7.7 nM; at Integrin alpha-V/beta-5, 19 nM; against Integrin alpha-5/beta-1 [2] it was 1.1 nM.
As to `COc1ccnc(NC[C@@H]2C[C@@H](OCC(=O)NC[C@H](NC(=O)c3c(C)cc(C)cc3C)C(=O)O)CN2C(=O)OCc2ccccc2)c1`, the IC50 came to 3400 nM at Integrin alpha-V/beta-3; 50000 nM in series [1]; 20000 nM in [3]; 2700 nM on Integrin alpha-V/beta-5; 0.54 nM at Integrin alpha-5/beta-1 [2].
`Cc1cc(C)c(S(=O)(=O)N[C@@H](CNC(=O)CO[C@@H]2C[C@@H](CNc3ccccn3)N(CCCc3ccccc3)C2)C(=O)O)c(C)c1` came in with an IC50 against Integrin alpha-5/beta-1 [2] of 670 nM.
In the case of `Cc1cc(C)c(S(=O)(=O)N[C@@H](CNC(=O)CO[C@@H]2C[C@@H](CNc3ccccn3)N(C(=O)CCc3ccccc3)C2)C(=O)O)c(C)c1`, the IC50 against Integrin alpha-V/beta-3 was determined as 38 nM; on Integrin alpha-5/beta-1 [2], 25 nM.
In the case of `COc1ccnc(NC[C@@H]2C[C@@H](OCC(=O)NC[C@H](NC(=O)C3(C)CCCCC3)C(=O)O)CN2C(=O)OCc2ccccc2)c1`, the IC50 at Integrin alpha-V/beta-3 is 690 nM; in [1] it was above 50000 nM; in series [3] it was 30000 nM; at Integrin alpha-V/beta-5, 3100 nM; at Integrin alpha-5/beta-1 [2], 0.8 nM.
As to `Cc1cc(C)c(S(=O)(=O)N[C@@H](CNC(=O)CO[C@@H]2C[C@@H](CNc3ccccn3)N(C(=O)CC(C)(C)C)C2)C(=O)O)c(C)c1`, in [8], the remaining at 1 h, 1 µM is 70%. Further, the half-maximal inhibitory concentration (IC50) is 36 nM against Integrin alpha-V/beta-3, 8000 nM in [1], 245 nM on Integrin alpha-V/beta-5 and 6 nM on Integrin alpha-5/beta-1 [2].
With `Cc1cc(C)c(C(=O)N[C@@H](CNC(=O)CO[C@@H]2C[C@@H](CNc3ccccn3)N(C(=O)CC(C)(C)C)C2)C(=O)O)c(C)c1`, the IC50 was 16000 nM on Integrin alpha-V/beta-3, above 50000 nM in series [1], above 50000 nM at Integrin alpha-V/beta-5 and 1.6 nM against Integrin alpha-5/beta-1 [2].
Regarding `O=C(CO[C@@H]1C[C@@H](CNc2ccccn2)N(C(=O)OCc2ccccc2)C1)NC[C@H](NS(=O)(=O)c1ccccc1)C(=O)O`, the IC50 on Integrin alpha-V/beta-3 came out at 6.3 nM; in series [1], 12000 nM; against Integrin alpha-V/beta-5, 260 nM; at Integrin alpha-5/beta-1 [2], 86 nM.
With `CC(C)(C)CC(=O)N1C[C@H](OCC(=O)NC[C@H](NC(=O)C2(C)CCCCC2)C(=O)O)C[C@H]1CNc1ccccn1`, the IC50 on Integrin alpha-V/beta-3 was 1600 nM; in [1] it was above 50000 nM; against Integrin alpha-V/beta-5, 2300 nM; at Integrin alpha-5/beta-1 [2], 1.4 nM.
For `COc1ccnc(NC[C@@H]2C[C@@H](OCC(=O)NC[C@H](NC(=O)c3c(C)cc(C)cc3C)C(=O)O)CN2C(=O)CC(C)(C)C)c1`, the IC50 is 3300 nM at Integrin alpha-V/beta-3; above 50000 nM in series [1]; 13000 nM in series [3]; 6800 nM against Integrin alpha-V/beta-5; 0.55 nM against Integrin alpha-5/beta-1 [2]; 50 nM on Integrin alpha-5/beta-1 [9].

The record behind these values is ChEMBL document CHEMBL1148701, “Design and synthesis of a new class of selective integrin alpha5beta1 antagonists” (J Med Chem, 2007).
